Assay results published in ChEMBL document CHEMBL5247575 (J Med Chem, 2018).
≈ marks a conversion by molar mass, not a printed value.

What was measured:
Acinetobacter baumannii [1] = assay: Antibacterial activity against Acinetobacter baumannii PR476 producing OXA-24/40 by broth microdilution method; assay type: functional
Acinetobacter baumannii [2] = assay: Antibacterial activity against Acinetobacter baumannii NCTC 13301 producing OXA-23/51 infected in sc dosed Swiss albino mouse administered 1 hr post infection and measured upto 7 days; assay type: functional; conditions: for ED90 / ED50: NCTC 13301, 168 h, time <= 7 day; for ED50: read-out: PD50
How it was run: (§1)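 Peritonitis model: male and female Swiss albino mice infected intraperitoneally with 3.5×10^5 to 3×10^6 CFU/mouse in 5% hog gastric mucin (lethal to untreated mice within 24 h). […] Survival followed 7 days; PD50/PD90 by probit analysis.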

Acinetobacter baumannii [3] = assay: Antibacterial activity against Acinetobacter baumannii NCTC 13303 producing OXA-26/51 infected in sc dosed Swiss albino mouse administered 1 hr post infection and measured upto 7 days; assay type: functional; conditions: NCTC 13303, 168 h, time <= 7 day; how it was run: as §1
Acinetobacter baumannii [4] = assay: Antibacterial activity against Acinetobacter baumannii SL46 producing OXA-23/51 infected in sc dosed Swiss albino mouse administered 1 hr post infection and measured upto 7 days; assay type: functional; conditions: SL46, 168 h, time <= 7 day; how it was run: as §1
Acinetobacter baumannii [5] = assay: Antibacterial activity against Acinetobacter baumannii SL04 producing OXA-23/51 infected in Swiss mouse model of neutropenic lung infection assessed as reduction in log10CFU at 50 mg/kg
Acinetobacter baumannii [6] = assay: Antibacterial activity against Acinetobacter baumannii SL04 producing OXA-23/51 infected in Swiss mouse model of neutropenic lung infection
Escherichia coli = assay: Antibacterial activity against Escherichia coli DH10B transfected with pBC SK (-) OXA-48 by broth microdilution method; assay type: functional
Klebsiella pneumoniae [7] = assay: Antibacterial activity against Klebsiella pneumoniae 660/1568 producing KPC-3 by broth microdilution method; assay type: functional
Klebsiella pneumoniae [8] = assay: Antibacterial activity against Klebsiella pneumoniae 977/1916 producing KPC-3 by broth microdilution method; assay type: functional
Acinetobacter baumannii [9] = assay: Antibacterial activity against ADC deleted Acinetobacter baumannii transfected with pWH1266 producing OXA-24/40 by broth microdilution method; assay type: functional
Acinetobacter baumannii [10] = assay: Antibacterial activity against Acinetobacter baumannii SL46 producing OXA-23/51 infected in sc dosed Swiss albino mouse administered 1 hr post infection and measured upto 7 days; conditions: SL46, 168 h
Acinetobacter baumannii [11] = assay: Antibacterial activity against Acinetobacter baumannii NCTC 13303 producing OXA-26/51 infected in sc dosed Swiss albino mouse administered 1 hr post infection and measured upto 7 days; conditions: NCTC 13303, 168 h; for ED50: read-out: PD50

Compound	MIC (Acinetobacter baumannii [1]) [µg/mL]	ED90 (Acinetobacter baumannii [2]) [mg/kg]	ED50 (Acinetobacter baumannii [2]) [mg/kg]	MIC (Acinetobacter baumannii [6]) [µg/mL]	ED90 (Acinetobacter baumannii [11]) [mg/kg]	ED50 (Acinetobacter baumannii [11]) [mg/kg]	further results
CO/N=C(\C(=O)N[C@@H]1C(=O)N2C(C(=O)[O-])=C(C[N+]3(C)CCCC3)CS[C@H]12)c1csc(N)n1	1 (≈ 2.08 µM)	> 100	> 100				ED90 (Acinetobacter baumannii [3]): 50 mg/kg; ED50 (Acinetobacter baumannii [3]; read-out: PD50): 50 mg/kg; ED90 (Acinetobacter baumannii [4]): 50 mg/kg; ED50 (Acinetobacter baumannii [4]; read-out: PD50): 50 mg/kg; Activity (Acinetobacter baumannii [5]): 0.98 log10CFU
C[C@@H](O)[C@H]1C(=O)N2C(C(=O)O)=C(SCCNC=N)C[C@H]12 [IMIPENEM ANHYDROUS]				64 (≈ 214 µM)			
C[C@@H](O)[C@H]1C(=O)N2C(C(=O)O)=C(S[C@@H]3CN[C@H](C(=O)N(C)C)C3)[C@H](C)[C@H]12 [MEROPENEM]	0.25 (≈ 0.652 µM)	25	25	64 (≈ 167 µM)	50	50	MIC (Escherichia coli): 8 µg/mL (≈ 20.9 µM); MIC (Klebsiella pneumoniae [7]): 2 µg/mL (≈ 5.22 µM); MIC (Klebsiella pneumoniae [8]): 1 µg/mL (≈ 2.61 µM); MIC (Acinetobacter baumannii [9]): > 16 µg/mL; ED90 (Acinetobacter baumannii [10]): 50 mg/kg; ED50 (Acinetobacter baumannii [10]; read-out: PD50): 50 mg/kg
CN(C)c1cc(NC(=O)CNC(C)(C)C)c(O)c2c1C[C@H]1C[C@H]3[C@H](N(C)C)C(O)=C(C(N)=O)C(=O)[C@@]3(O)C(O)=C1C2=O [TIGECYCLINE]		> 6.25	> 6.25	4 (≈ 6.83 µM)	> 6.25	> 6.25	
COLISTIN							PD50 (Acinetobacter baumannii [2]; time <= 7.0 day): 16.6 mg/kg
